# SENP6 block = SENP6 protease inhibitors, primary screen, biochemical, luminescence, uHTS | Sentrin-specific protease 6 (Homo sapiens), Q9GZR1 | Recombinant SENP6 catalytic domain, aminoluciferin luminescence | inhibition, % at 10 µM | actives 1.8% (n = 330,000) | AID 2599, 2010;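 active = inhibition above about 50% at the single tested dose, limit read from the data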;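 note: plate controls were DMSO wells with enzyme for no effect and DMSO wells lacking enzyme for full effect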
# SENP8 block-1 = SENP8 protease inhibitors, primary screen, biochemical, luminescence; Sentrin-specific protease 8 (Homo sapiens), Q96LD8; purified SENP8, Z-RLRGG-aminoluciferin cleavage; inhibition, % at 10 µM; actives 1.2% (n = 330,000); in the data active = inhibition above about 50%
# SENP8 block-2 = human SENP8 protease inhibitors, primary screen, biochemical, fluorescence, Nedd8 protein substrate, uHTS; recombinant SENP8; inhibition, % at 20 µM; Sentrin-specific protease 8 (Homo sapiens), Q96LD8; AID 602440, 2012; actives 0.64% (n = 360,000); in the data active = inhibition mostly above about 40%, no sharp cut-off; inactive = mostly below about 27%
# SENP7 inh = SENP7 protease inhibitors, primary screen, biochemical, luminescence, uHTS; inhibition, % at 5 µM; Sentrin-specific protease 7 (Homo sapiens), Q9BQF6; recombinant SENP7, Z-RLRGG-aminoluciferin luminescence, 40 min; actives 1.5% (n = 330,000);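 active = inhibition above about 50% at the single test dose, limit read from the data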;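 note: plate controls were DMSO with enzyme for no effect and no enzyme buffer wells for full effect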
# SENP1 FRET inh = human SENP1 catalytic domain inhibitors, primary screen, biochemical, FRET, uHTS. recombinant SENP1 catalytic domain, CyPet-SUMO1-YPet FRET cleavage. actives 0.21% (n = 360,000). Sentrin-specific protease 1 (Homo sapiens), Q9P0U3. inhibition, % at 10 µM;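 active = inhibition at least 30% at 10 µM, raw YFP signal under a set limit, fluorescence ratio 0.5 to 1.5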;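 note: 0% = enzyme with DMSO and 100% = no enzyme wells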
# Target sequence (Q9P0U3 419-644 limits assumed): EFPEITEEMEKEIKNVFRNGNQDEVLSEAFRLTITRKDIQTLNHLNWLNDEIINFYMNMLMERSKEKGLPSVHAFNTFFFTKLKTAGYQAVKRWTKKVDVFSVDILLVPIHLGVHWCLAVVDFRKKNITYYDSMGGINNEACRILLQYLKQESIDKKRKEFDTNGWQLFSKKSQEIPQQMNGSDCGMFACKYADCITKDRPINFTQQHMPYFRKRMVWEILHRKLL
#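 Test system: hSENP1 catalytic domain, recombinant; Amount: 20 pM final SENP1 enzyme; Medium: Tris pH 8 buffer plus EDTA, NaCl, BME, BSA, NP40, catalase; Schedule: 50 min enzyme reaction, room temperature, light-protected; Technique: FRET fluorescence in CFP and YFP emission channels; Controls: no-enzyme wells low, DMSO-plus-enzyme wells high control.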
# SENP8 confirm = SENP8 protease inhibitors, retest, confirmation, biochemical, luminescence, single concentration. shares compounds with SENP7 inh. Recombinant SENP8, Z-RLRGG-aminoluciferin luminescence, 60 min. inhibition, % at 12.5 µM. actives 40% (n = 6,200);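 active = mean inhibition across replicates above about 50%, limit read from the data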
# SENP6 confirm = SENP6 protease inhibitors, confirmation, biochemical, luminescence, single concentration; recombinant SENP6, Z-RLRGG-aminoluciferin luminescence; shares compounds with SENP7 inh; inhibition, % at 12.5 µM; actives 58% (n = 6,200); AID 488915, 2010
# SENP7 confirm = SENP7 protease inhibitors, retest, confirmation, biochemical, luminescence, single concentration; actives 69% (n = 6,200); shares compounds with SENP7 inh; recombinant SENP7, Z-RLRGG-aminoluciferin luminescence, 40 min; inhibition, % at 12.5 µM
# Casp3 SENP sel = caspase-3 protease inhibitors, confirmation, selectivity assay for SENP inhibitor project, biochemical, single concentration; shares compounds with SENP7 inh; purified caspase-3, Z-DEVD-aminoluciferin luminescence, 60 min; inhibition, % at 12.5 µM; actives 60% (n = 6,200); AID 488918, 2010;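 active = mean inhibition above about 50%, limit read from the data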;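 note: plate controls were enzyme with DMSO for no effect and wells without caspase-3 for full effect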
# Target sequence (P42574 28-227 limits assumed): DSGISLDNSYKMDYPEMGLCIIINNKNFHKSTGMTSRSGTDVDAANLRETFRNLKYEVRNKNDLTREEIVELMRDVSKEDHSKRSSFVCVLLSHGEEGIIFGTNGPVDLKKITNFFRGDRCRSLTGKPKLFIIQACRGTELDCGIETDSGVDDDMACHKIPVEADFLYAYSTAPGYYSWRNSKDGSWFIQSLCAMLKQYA
# SENP luc ctr = interferes with luciferase luminescence in SENP counter-screen. Pre-incubated SENP8/Z-RLRGG-aminoluciferin, luciferase luminescence interference. actives 39% (n = 6,200). inhibition, % at 12.5 µM. shares compounds with SENP7 inh;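 active = mean inhibition above about 50% when retested at one dose, limit read from the data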;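 note: plate controls were DMSO wells with completed reaction for no effect and substrate without enzyme for full effect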
# * = called active by the depositor; i = inactive; . = not tested or not shown. Hits are enriched below; roughly 2.5% of the tested compounds scored in any of these assays.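 Rule for the calls, unless noted: active = mean inhibition above about 50% in the one-dose retest (limit read from the data); inactive = the rest.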
SMILES,SENP6 block,SENP8 block-1,SENP8 block-2,SENP7 inh,SENP1 FRET inh,SENP8 confirm,SENP6 confirm,SENP7 confirm,Casp3 SENP sel,SENP luc ctr
O=C(Nc1ccc2c(c1)OCO2)c1c(F)cccc1F,29,-7,12,8,-2,.,.,.,.,.
COC1=C(Nc2ccc(C)cc2)C(=O)c2ccccc2C1=O,30,5,-51,12,3,.,.,.,.,.
Cc1nn(-c2ccccc2)c(C)c1C(=O)OCC(=O)Nc1ccccc1,83*,75*,-1,81*,2,77*,76*,94*,83*,74*
O=C(COc1cc2oc(=O)c3c(c2cc1Cl)CCC3)Nc1cccnc1,23,1,-71,67*,-4,13,8,16,15,3
N#CC(c1ccccc1)c1ccc2c(C(F)(F)F)cc(C(F)(F)F)nc2n1 (centres undefined),-3,-9,32,-7,-13,.,.,.,.,.
CN(C)c1ccc(N=Nc2cccc(F)c2)cc1,94*,87*,31,95*,5,6,73*,56*,59*,64*
CN1CCc2nc(SCc3ccc(Cl)cc3)c(C#N)c(-c3cccs3)c2C1,76*,69*,.,38,.,-4,2,11,4,2
Cc1ccc(C(=O)Nc2nc3ccc(S(C)(=O)=O)cc3s2)o1,-15,33,-235,60*,-4,56*,54*,84*,86*,64*
CCS(=O)(=O)N1CCN(c2ccc([N+](=O)[O-])c(NCc3ccccc3)c2)CC1,-17,4,35,2,4,.,.,.,.,.
Cc1cc(NS(=O)(=O)c2ccc(NC(=O)Cc3ccccc3)cc2)nc(C)n1,3,1,2,7,1,.,.,.,.,.
Cc1c(SCCO)c(=O)[nH]c2cc3c(cc12)OCO3,9,2,-282,1,1,.,.,.,.,.
O=C(Nc1nc2c(F)cccc2s1)c1ccc([N+](=O)[O-])o1,71*,43,4,23,-2,-26,-19,-10,-3,-7
COc1ccc(-c2nc(C#N)c(N3CCCCCC3)o2)cc1,-5,0,-305,84*,3,1,1,-2,-4,-5
O=C(Nc1cccc(Cl)c1)c1ccc2c(c1)OCCO2,91*,92*,-3,95*,1,0,93*,101*,89*,94*
Cc1ccc(-c2noc(-c3cccs3)n2)cc1,95*,95*,10,-5,2,14,97*,103*,90*,70*
O=C(O)COc1ccc(NC(=O)c2ccc3c(c2)C(=O)N(C2CCCCC2)C3=O)cc1,.,.,16,.,3,.,.,.,.,.
CCC(C)[C@H](NC(=O)c1cc2cc(Cl)ccc2n1C)C(=O)N1CCC(C(=O)O)CC1 (some centres undefined),-16,-11,-2,-4,-1,.,.,.,.,.
O=C(NC1(O)C(=O)c2ccccc2C1=O)c1ccc(C(F)(F)F)cc1,74*,67*,81*,80*,3,79*,91*,84*,8,6
CC1CCC(NC(=O)c2nn(C)c3c2CSc2ccccc2-3)CC1 (centres undefined),5,-3,5,6,1,.,.,.,.,.
O=C(/C=C/c1ccc(O)cc1)c1ccccc1,1,95*,-43,93*,24,15,99*,103*,92*,98*
c1coc(C2=Nc3cccc4cccc(c34)N2)c1,50*,14,36,5,0,-22,-6,-9,-8,-3
N#Cc1c(N)n(CCNC(=O)c2ccc(Cl)cc2)c2nc3ccccc3nc12,70*,42,i,41,-18,4,6,5,2,-5
Cc1cccc(C)c1Nc1nc2ccccc2o1,-10,4,20,-7,1,.,.,.,.,.
CC1CCc2sc(C(=O)N/N=C/c3ccc(O)cc3)cc2C1 (centres undefined),-14,-9,-177,2,0,.,.,.,.,.
COc1ccc(/C=C/c2nc3sc4c(c3c(=O)o2)CCC4)cc1,17,9,-11,12,9,.,.,.,.,.
SMILES,SENP6 block,SENP8 block-1,SENP8 block-2,SENP7 inh,SENP1 FRET inh,SENP8 confirm,SENP6 confirm,SENP7 confirm,Casp3 SENP sel,SENP luc ctr
CC(NC(=O)c1cc(COc2ccc(-n3cncn3)cc2)on1)c1ccc(F)cc1 (centres undefined),.,.,10,.,0,.,.,.,.,.
Cc1ccc(NC(=O)COc2cccc(/C=C3\SC(=S)N(CCC(=O)O)C3=O)c2)cc1Cl,66*,47,33,-1,2,13,42,61*,21,2
CC(C)S(=O)(=O)c1nsc2nc(=O)c(/C=C3\C=Nc4ccccc43)c(N)n12,2,7,-138,12,-34,.,.,.,.,.
N/C(=N\OC(=O)c1cccc(F)c1)c1ccccn1,90*,81*,8,91*,6,91*,93*,101*,97*,90*
O=C(NC1CCCC1)C1c2ccccc2OCC(=O)N1C1CC1 (centres undefined),.,.,9,.,4,.,.,.,.,.
Cc1ncsc1C(=O)Nc1nc2c(s1)CCCC2,96*,92*,-41,99*,1,52*,98*,103*,98*,53*
Clc1nc(-c2ccccn2)nc2scc(-c3ccccc3)c12,87*,68*,-295,46,-1,22,52*,49,41,16
Cc1ccc2c(C)ccc(O)c2n1,-5,-6,7,-8,-8,.,.,.,.,.
O=C(CN1CCc2cc3c(cc2C1)OCCCO3)Nc1c(F)cccc1F,8,-3,6,-3,2,.,.,.,.,.
Cc1c(C)n(CCCN(C)C)c2ncnc(NC3CCCCC3)c12,-12,-3,0,-15,11,.,.,.,.,.

# Assay outcomes: PubChem BioAssay, Sanford-Burnham Center for Chemical Genomics
